The results in this text go back to PubChem BioAssay.

SMILES strings stand for the structures. The source made the active and inactive calls.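 How the source made its calls, unless noted: active means NADPH fluorescence slope more negative than the mean of all samples by about 3 SD, 99.7% confidence; inactive means the rest.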

As a reminder, the inhibition is the change of the read-out against control, counted positive when it falls.

A short description of experiment [1]: inhibitors of TNFa-induced NFkB p65 translocation, primary screen, imaging, HUVEC, MLSMR starter and 10KST1 sets (AID 438;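 active means inhibition above 20% together with a positive visual image hit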;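 further: compound added about 3h40 before a 20 min TNFalpha stimulation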;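 on inhibition: signal is the nuclear over cytoplasmic p65 intensity ratio per well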). The note with it: HUVEC TNFa-induced p65 nuclear translocation; cell count: measured here: nuclei count (cytotoxicity indicator), at 2.08 µM; inhibition: at 2 µM, stronger effect = higher value, 0% TNFa-plus-vehicle, 100% no-TNFa wells.
Experiment [2] in a line: inhibitors of mutant huntingtin aggregation, primary screen, imaging, exon1htt(103Q)mCFP cells, high-content imaging (AID 483;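 active means visual image review flags a hit and inhibition of aggregation exceeds 20%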;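 further: compound exposure lasted 3 days before fixation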;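 on nuclei count: percent of the per-plate median nuclei count of sample wells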). The note with it: exon1htt(103Q)mCFP cell line, aggregate imaging, at 2 µM; inhibition of aggregation: stronger effect = higher value; nuclei count: measured here: cell count, toxicity.
Experiment [3] can be described thus: inhibitors of E-selectin induction by TNFa, primary screen, imaging, HUVEC, immunofluorescence, MLSMR starter and 10KST1 sets (AID 487;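 active means visually confirmed hit in the image check and inhibition above 20%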;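 on inhibition: signal is fraction of cell area covered by stained E-selectin grains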;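 on nuclei count: 100% = median nuclei count of all wells on the same plate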). The note with it: HUVEC TNFalpha-induced E-selectin immunofluorescence imaging, at 2 µM; inhibition: stronger effect = higher value; nuclei count: measured here: cell number, toxicity.
In experiment [4] the target is Voltage-gated potassium channel subunit beta-2 (Rattus norvegicus) (UniProt P62483). As to the kind of experiment: KvBeta enzyme negative modulators, primary screen, biochemical, NADPH fluorescence (AID 622;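 active means fluorescence slope higher than the sample average by over 3 SD, cut at about -0.22 in these data, passing the limit was not always enough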;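 further: slope of raw intensity against log time taken from 70 to 1610 s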). The settings on record: recombinant KvBeta, 4-cyanobenzaldehyde reduction, at 10 µM, stronger effect = higher value.
The target is the same in experiment [5]. As to the kind of experiment: KvBeta positive modulators, primary screen, biochemical, NADPH fluorescence (AID 623).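 Further: fluorescence intensity change per second fitted from 20 to 320 s.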 The note with it: Recombinant KvBeta, NADPH fluorescence decrease slope, 10 min; at 10 µM; stronger effect = lower value.
Experiment [6] has as its target Muscarinic acetylcholine receptor M4 (Homo sapiens) (UniProt P08173). As to the kind of experiment: compounds altering M4/GIRK thallium flux, either direction, primary screen, M4 allosteric agonist project, cell-based, HEK293 M4/GIRK, BTC-AM (AID 625;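 active means fluorescence slope after compound addition differing from the mean of all tested samples at 99.7% confidence, mostly higher but some lower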;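 further: thallium influx through GIRK channels coupled to M4 in HEK293 cells with BTC-AM dye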). The settings on record: at 10 µM, actives lie on both sides. The procedure, abridged:
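assay system = HEK293 cells with M4 receptor and GIRK channels | medium = pH 7.3 thallium assay buffer | doses = 10 µM final, single point | timing = cells overnight at 37 °C, BTC-AM loading 1 h, reads 2 min total | signal = BTC-AM fluorescence, 1 Hz kinetic reads | read-out = post-addition slope, 15–24 s, of baseline-normalized fluorescence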

Experiment [7] can be described thus: inhibitors of Sendai virus-induced IRF3 signaling, primary screen, TLR/RLR signaling modifier project, cell-based, Sendai virus stimulus, luciferase, 10K MLSCN set (AID 602276;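 active means inhibition at or above 50% at 10 µM; inactive means inhibition below 50%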;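 further: firefly luciferase from ISG56 promoter only with Renilla not read in this screen; 0% = Sendai virus plus DMSO and 100% = medium plus DMSO without virus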). The note with it: HEK293 RL24 IRF3 luciferase reporter, at 10 µM, stronger effect = higher value. In general terms: A reporter such as luciferase makes a cellular process visible.
Experiment [8] is described as follows: inhibitors of poly I:C-induced TLR3 signaling, primary screen, cell-based, poly I:C stimulus, luciferase, 10K MLSCN set (AID 602277;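 active means inhibition of the reporter signal at or above 50%; inactive means inhibition below 50%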). The note with it: HEK293-TLR3 RL24 IRF3 luciferase reporter, at 10 µM, stronger effect = higher value.

Voltage-gated potassium channel subunit beta-2 (Rattus norvegicus), sequence (P62483 whole entry, looked up): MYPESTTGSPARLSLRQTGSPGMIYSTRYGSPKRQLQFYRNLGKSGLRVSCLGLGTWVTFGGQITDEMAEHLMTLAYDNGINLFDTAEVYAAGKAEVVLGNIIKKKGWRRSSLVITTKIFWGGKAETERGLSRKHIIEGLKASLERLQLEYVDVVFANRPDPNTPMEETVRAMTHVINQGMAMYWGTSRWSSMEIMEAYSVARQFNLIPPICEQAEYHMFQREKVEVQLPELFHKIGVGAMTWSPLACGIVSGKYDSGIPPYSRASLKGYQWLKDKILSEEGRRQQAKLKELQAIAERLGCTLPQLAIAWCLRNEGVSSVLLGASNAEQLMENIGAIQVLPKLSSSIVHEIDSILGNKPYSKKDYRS
Muscarinic acetylcholine receptor M4 (Homo sapiens), sequence (P08173 whole entry, looked up): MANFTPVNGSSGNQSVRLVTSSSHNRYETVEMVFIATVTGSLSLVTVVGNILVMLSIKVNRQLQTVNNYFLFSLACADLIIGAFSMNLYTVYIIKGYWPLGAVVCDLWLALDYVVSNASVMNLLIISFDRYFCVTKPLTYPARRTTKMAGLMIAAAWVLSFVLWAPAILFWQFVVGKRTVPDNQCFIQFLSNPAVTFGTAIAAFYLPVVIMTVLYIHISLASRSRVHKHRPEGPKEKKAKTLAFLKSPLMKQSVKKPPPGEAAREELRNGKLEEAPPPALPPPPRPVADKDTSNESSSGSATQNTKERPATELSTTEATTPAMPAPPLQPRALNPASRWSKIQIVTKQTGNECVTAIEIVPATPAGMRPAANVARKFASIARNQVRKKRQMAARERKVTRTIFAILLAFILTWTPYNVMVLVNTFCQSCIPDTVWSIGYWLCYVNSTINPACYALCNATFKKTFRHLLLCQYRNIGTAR

Turning to `O=C(CNS(=O)(=O)c1ccc(Br)s1)N1CCCC1`, the cell count in experiment [1] was 367. The inhibition was 3.7% (inactive) in experiment [1], -164% (inactive) in experiment [3], 21.1% (inactive) in experiment [7] and 25.7% (inactive) in experiment [8]. The inhibition of aggregation in experiment [2] was -1% (inactive). Also, the figures for the nuclei count in experiment [2] and in experiment [3] were 93.3% and 101%, respectively. Besides, the fluorescence slope was -0.636 (inactive) in experiment [4] and 0.00369 (inactive) in experiment [6]. Also, the NADPH fluorescence slope in experiment [5] was -9.6e-06 (inactive).
For `COc1ccccc1C1c2c(oc3ccc(Cl)cc3c2=O)C(=O)N1c1cc(C)on1` (stereo not drawn), the cell count in experiment [1] stood at 345. In addition, the inhibition is -5% (inactive) in experiment [1], -13.8% (inactive) in experiment [3], 24.8% (inactive) in experiment [7] and 16.8% (inactive) in experiment [8]. Also, the inhibition of aggregation in experiment [2] is 2.2% (inactive). In addition, the nuclei count stood at 103% in experiment [2] and 112% in experiment [3]. The fluorescence slope in experiment [4] is -0.555 (inactive); in experiment [6], 0.0044 (inactive). The NADPH fluorescence slope in experiment [5] is 2.1e-05 (inactive).
Take `CCC(NS(=O)(=O)c1ccc(C)cc1)C(=O)N1CCC2(O)CCCCC2C1` (stereo not drawn): the cell count in experiment [1] stood at 379. The inhibition in experiment [1] is -3.1% (inactive); in experiment [3], -121% (inactive); in experiment [7], 0.0772% (inactive); in experiment [8], 14.3% (inactive). For the same compound, the inhibition of aggregation in experiment [2] was -10.7% (inactive). For the same compound, the nuclei count worked out at 106% in experiment [2] and 215% in experiment [3]. Besides, the fluorescence slope was -0.429 (inactive) in experiment [4] and 0.00572 (inactive) in experiment [6]. Further, the NADPH fluorescence slope in experiment [5] was 0.000113 (inactive).
As to `COc1ccccc1CNC(=O)CCn1c(=O)[nH]c2ccsc2c1=O`, the cell count in experiment [1] is 504. Moreover, the inhibition is 1.1% (inactive) in experiment [1], 9.6% (inactive) in experiment [3], 16.6% (inactive) in experiment [7] and -5.76% (inactive) in experiment [8]. Further, the inhibition of aggregation in experiment [2] is 6.6% (inactive). Moreover, the nuclei count in experiment [2] turned out to be 111%; in experiment [3], 110%. The fluorescence slope is -0.266 (inactive) in experiment [4] and 0.0062 (inactive) in experiment [6]. Moreover, the NADPH fluorescence slope in experiment [5] was -3e-05 (inactive).
For the compound `CC(C)(C)SCCNC(=O)COc1ccccc1`, in experiment [1], the cell count worked out at 368. Moreover, the inhibition in experiment [1] was -2.3% (inactive); in experiment [3], -16.9% (inactive); in experiment [7], 1.01% (inactive); in experiment [8] it was -18% (inactive). The inhibition of aggregation in experiment [2] was 16.8% (inactive). Also, the values for the nuclei count in experiment [2] and in experiment [3] were 91.5% and 110%, respectively. Also, the fluorescence slope in experiment [4] is -0.32 (inactive); in experiment [6], 0.00624 (inactive). In experiment [5], the NADPH fluorescence slope is -4.6e-05 (inactive).
Consider `O=C(O)C1C2C=CC(O2)C1C(=O)NCc1ccc(Cl)cc1` (stereo not drawn), for which, in experiment [1], the cell count was 714. Also, the inhibition was -7.5% (inactive) in experiment [1], 16.4% (inactive) in experiment [3], 11.9% (inactive) in experiment [7] and 5.33% (inactive) in experiment [8]. Besides, the inhibition of aggregation in experiment [2] is 22.6% (inactive). The nuclei count turned out to be 95.5% in experiment [2] and 100% in experiment [3]. Also, the fluorescence slope is -0.531 (inactive) in experiment [4] and 0.0043 (inactive) in experiment [6]. Moreover, the NADPH fluorescence slope in experiment [5] is -3.3e-05 (inactive).
As to `Cc1cccc(C)c1OCC(=O)Nc1cccc(NC(=O)c2ccco2)c1`, in experiment [1], the cell count worked out at 464. Moreover, the inhibition in experiment [1] was -9.5% (inactive); in experiment [3], -10.3% (inactive); in experiment [7], 13.3% (inactive); in experiment [8], 9.13% (inactive). Moreover, in experiment [2], the inhibition of aggregation is 23.3% (inactive). Further, the nuclei count in experiment [2] was 87.7%; in experiment [3], 96.3%. The fluorescence slope is -0.447 (inactive) in experiment [4] and 0.00569 (inactive) in experiment [6]. Besides, the NADPH fluorescence slope in experiment [5] was 5.1e-06 (inactive).
In the case of `O=C1CCC(=O)N1OCCCCOc1ccccc1`, the cell count in experiment [1] was found to be 692. The inhibition in experiment [1] is 3.7% (inactive); in experiment [3] it was 7.8% (inactive); in experiment [7], 15.8% (inactive); in experiment [8], 18% (inactive). In experiment [2], the inhibition of aggregation is -1.2% (inactive). For the same compound, the nuclei count in experiment [2] was 105%; in experiment [3], 106%. The fluorescence slope was -0.421 (inactive) in experiment [4] and 0.00701 (inactive) in experiment [6]. Besides, the NADPH fluorescence slope in experiment [5] is 3.2e-05 (inactive).
